# From PubChem BioAssay
# ANO1 block: inhibitors of mouse TMEM16A calcium-activated chloride channel; Q8BHY3; HEK293 TMEM16A/YFP iodide influx fluorescence, ionomycin; normalized B-score (activity score, 25-100; higher = stronger inhibition) at 10 µM; 310,000 tested, 1.2% active; AID 588511;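 active = ratio plate-corrected score three or more library SD toward inhibition, starting fluorescence score within five deviations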;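 note: score derived from kinetic fluorescence span divided by baseline fluorescence per well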
# MC4R barr agon: activates human MC4R beta-arrestin recruitment | P32245 | U2OS MC4R beta-arrestin complementation, luminescence; percent of melanotan II response, DMSO zero | activation, % at 8.9 µM | 360,000 tested, 0.98% active;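 active = activation above a per-plate cutoff, the mean activation of sample wells on that plate plus 3 SD, cut at about 8% in these data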
# TMEM16A act: activates or potentiates the mouse TMEM16A chloride channel; Q8BHY3; HEK293 TMEM16A/YFP-H148Q/I152L, iodide quench fluorescence; hits give low values; B-score at 10 µM; 340,000 tested, 0.3% active;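 active = fluorescence-ratio B-score plate-corrected deviation score at least 3 library SD below zero, with starting fluorescence score within 5 deviations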;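 note: channel opened by trigger with iodide after compound preincubation; score built on the fluorescence ratio of max minus min over baseline; more negative score means more quench and so TMEM16A activation or potentiation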
# beta cell repl: inducers of beta-cell replication in MIN6 cells | MIN6 cells proliferation, ATPlite luminescence, 48 h; cells starved in 0.2% serum; 100% = growth in 10% serum | proliferation, % at 10 µM | AID 2380 | 330,000 tested, 0.29% active;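 active = compounds whose signal lies at least 3.5 SD above the mean of all wells on their plate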
# MC4R antagonist: human MC4R antagonism in cAMP assay | P32245 | MC4R-expressing cells, MTII-stimulated cAMP, LANCE TR-FRET | inhibition, % at 6.5 µM | 360,000 tested, 0.48% active | AID 540295;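 active = inhibition above its plate's cutoff, the mean of tested wells on that plate plus 3 SD, cut at about 29% in these data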
#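 Assay system: U2OS-MC4R stable cell line; Also added: Melanotan II; Technique: Eu-cAMP/anti-cAMP TR-FRET, emission 671 nm; Times: 30-min compound, 1-h challenge, 1-h detection, room temperature.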
# HTR2A ag: agonists of mouse serotonin 5-HT2A receptor (HTR2A). activation, % at 7.6 µM. 360,000 tested, 0.66% active. CHO-K1 mHTR2A beta-arrestin complementation, luminescence; percent of 30 µM serotonin response. P35363;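 active = activation above a run cutoff, the mean activation of all tested compounds plus 3 SD, cut at about 14% in these data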
# TMEM16A reconf: reconfirmed blocker of mouse TMEM16A calcium-activated chloride channel; AID 652189; HEK293 TMEM16A/YFP-H148Q, iodide quench fluorescence; ionomycin added to raise cell calcium; 2,300 tested, 39% active; shares compounds with ANO1 block; inhibition, % at 10 µM;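 active = mean duplicate percent inhibition, scaled so buffer wells are 0 and the reference blocker 100, over three buffer SD above buffer mean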
# TMEM16A Ca cntr: alters calcium mobilization in TMEM16A HEK293 cells, counter-screen; shares compounds with ANO1 block; 2,300 tested, 2% active; TMEM16A/YFP HEK293, Fluo4 calcium mobilization; calcium response (% of ionomycin), % at 10 µM;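 active = duplicate-averaged calcium signal over 20% of the ionomycin maximum, relative to buffer baseline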;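 note: each well's signal is peak minus trough fluorescence divided by its pre-addition baseline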
# Parental YFP cnt: parental YFP-HEK293 iodide quench counter-screen activity. shares compounds with ANO1 block. ionomycin. YFP ratio F(max-min)/F0 at 10 µM. 2,300 tested, under 10 active;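 active = yellow fluorescent protein signal ratio exceeding the buffer control mean by over 5 SD of those controls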;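 note: ratio is mean of duplicate wells from kinetic YFP trace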
# ClC-1 inh: rat ClC-1 inhibition, TMEM16A specificity screen; ratio percent, % at 10 µM; shares compounds with ANO1 block; 2,300 tested, under 10 active; CHO ClC-1-YFP, iodide influx fluorescence quench; iodide control reads 0, buffer control 100; AID 652236;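 active = duplicate-mean ratio percent above the mean of iodide-only control wells, which defines zero, plus 5 of their SD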;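 note: higher percent means stronger block of ClC-1 iodide influx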
# Hits are given with their value; - = inactive; . = no result given. This is a sample that favours compounds with a hit; in the whole collection about 3.4% have one here.
SMILES,ANO1 block,MC4R barr agon,TMEM16A act,beta cell repl,MC4R antagonist,HTR2A ag,TMEM16A reconf,TMEM16A Ca cntr,Parental YFP cnt,ClC-1 inh
CN(C)S(=O)(=O)c1cc(NC(=O)COC(=O)Cc2cccc3ccccc23)ccc1Cl,25,-,-,-,-,-,-,-,-,-
O=C(C1CCC1)N1CCc2cc(S(=O)(=O)N3CCN(c4ccccn4)CC3)ccc21,-,-,-,-,-,-,-,-,-,-
O=C(NCc1ccccc1)C(c1ccccc1)N(C(=O)c1csnn1)C1CC1 (centres undefined),-,-,-,-,-,-,.,.,.,.
Cc1oc(-c2cc(F)ccc2F)nc1CN1CCN(c2ncnc3ccccc23)CC1,100,-,-,-,-,-,20%,-,-,-
COC(=O)CSc1nnc(-c2ccc(OC)c(OC)c2)o1,-,-,-,-,-,-,.,.,.,.
C[C@H](NC(=O)OC(C)(C)C)c1nnc(SCC(=O)c2ccc(Cl)cc2)o1,100,-,-,-,-,-,-,-,-,-
C=C(C)C(=O)Oc1ccc(N=Nc2ccc(C)cc2)ccc1=O,.,-,.,.,-,-,.,.,.,.
Cc1nn2c3ccccc3n(C)c2nc1=O,-,-,-,-,-,-,.,.,.,.
Cc1ccc(NS(=O)(=O)c2ccc(OCC(=O)Nc3cccc([N+](=O)[O-])c3)c(C)c2)cc1,25,-,-,-,-,-,-,-,-,-
CC(=O)c1cccc2c1OC(C)C(=O)N2Cc1ccc(Cl)cc1 (centres undefined),.,-,.,.,-,-,.,.,.,.
Cc1ccc(S(=O)(=O)N2CCN(C(=O)c3cc(-c4cccs4)nn3-c3ccccc3)CC2)cc1,-,-,-,-,-,-,.,.,.,.
Cc1cc(C)nc(N2N=C(C(C)(C)C)CC2=O)n1,-,-,-,-,-,-,-,-,-,-
COc1cc(-c2nc(S(=O)(=O)c3ccccc3)c(N3CCOCC3)o2)cc(OC)c1OC,100,-,-,-,-,-,-,-,-,-
Cc1cc(C)nc(SCc2nnc(SCC(=O)Nc3nc(-c4ccccc4)cs3)n2C)n1,-,-,-,-,-,-,.,.,.,.
CCCCNC(=S)Nc1ccc(Cl)cc1,-,-,-,-,-,-,.,.,.,.
CCCc1cc(C(=O)NNC(=S)NCc2ccccc2)cs1,100,-,-,-,-,-,-,-,-,-
O=C(CNC(=O)c1ccccc1)N/N=C/c1ccc([N+](=O)[O-])s1,-,-,-,-,-,-,.,.,.,.
Cc1ccc(N2CCN(CC(O)COC3CCCCC3)CC2)cc1 (centres undefined),25,-,-,-,-,-,-,-,-,-
C/C(N)=C(/C#N)C(=O)COC(=O)C1CCC(C(C)(C)C)CC1 (centres undefined),25,-,-,-,-,-,28.0%,-,-,-
COCCCNC(=O)C[C@@H]1C[C@@]2(C(=O)OC)CC(C)(C)CC=C2N(Cc2ccccc2)C1=O,.,.,.,.,.,-,.,.,.,.
C[C@H]1CN([C@@H](C)CO)C(=O)CCCn2nncc2CO[C@@H]1CN(C)C(=O)c1ccncc1,.,-,.,.,-,-,.,.,.,.
CCCc1cc(C(=O)NCc2ccccc2)no1,100,-,-,-,-,-,-,-,-,-
Cc1csc(SCC(=O)Nc2nc(-c3ccccc3)cs2)n1,100,-,-,-,-,-,-,-,-,-
CCN(Cc1nc(-c2ccccc2)no1)C(=O)c1ccco1,-,-,-,-,-,-,.,.,.,.
COc1ccc(C2=NOC(C(=O)Nc3c(C)n(C)n(-c4ccccc4)c3=O)C2)cc1 (centres undefined),-,-,-,-,-,-,.,.,.,.
SMILES,ANO1 block,MC4R barr agon,TMEM16A act,beta cell repl,MC4R antagonist,HTR2A ag,TMEM16A reconf,TMEM16A Ca cntr,Parental YFP cnt,ClC-1 inh
O=C(CN1C(=O)CCOc2ccccc21)Nc1ccc(Cl)c(S(=O)(=O)N2CCOCC2)c1,.,-,-,-,-,-,.,.,.,.
Cc1noc(C)c1COC(=O)c1cc(C)n(-c2ccccc2)c1C,25,-,-,-,-,-,22%,-,-,-
CC(C)(C)c1cccc(Cn2nnc3ccccc32)c1O,100,-,-,-,-,-,24.5%,-,-,-
COc1ccc(-c2csc3ncnc(N4CCN(CCO)CC4)c23)cc1,-,-,-,-,-,-,.,.,.,.
COc1ccc(CC(N)c2csc(Nc3cccc(OC)n3)n2)cc1 (centres undefined),.,-,.,.,-,-,.,.,.,.
COCCn1c(SCc2csc(-c3ccccc3)n2)nc2ccccc21,100,-,-,-,-,-,24%,-,-,-
Cc1ccc([C@@H]2[C@@H]3C(=O)N(C)C(=O)[C@@H]3[C@]3(Cc4ccccc4)C(=O)N(Cc4ccccn4)CC(=O)N23)o1,-,-,-,-,-,-,.,.,.,.
O=C(Nn1c(-c2ccc(Br)cc2)nc2ccccc2c1=O)c1ccc([N+](=O)[O-])cc1,25,-,-,-,-,-,-,-,-,-
O=C(NCC1CCCO1)NC1(C(F)(F)F)Oc2ccccc2O1 (centres undefined),-,-,-,-,-,-,.,.,.,.
COC(=O)c1ccc(-c2noc(CN(C)CCC3CCCCO3)n2)cc1 (centres undefined),-,-,-,-,-,-,.,.,.,.
O=C(CCC1CCCCC1)Nc1ccccc1-c1ccccc1,100,-,-,-,-,-,26.5%,-,-,-
CN(C)CCOC1c2ccccc2CCc2ccc3ccccc3c21 (centres undefined),-,-,-,-,-,-,.,.,.,.
CSc1ccc(Cl)c(C(=O)NCCOc2cc(C)ccc2C(C)C)c1,-,-,-,-,-,-,.,.,.,.
CCOC(=O)c1ccc(NC(=S)NCCc2ccccc2)cc1,25,-,-,-,-,-,18%,-,-,-
C=CCNC(=O)c1ccc([N+](=O)[O-])c(Cl)c1,-,-,-,-,-,-,.,.,.,.
O=C(COC(=O)[C@H](Cc1ccccc1)NC(=O)c1cccs1)NC1CC1,-,-,-,-,-,-,.,.,.,.
